The nature of this data set: Toxicity liver stage against HepG2, at 10uM. It is filed as cell-based. Conditions: human, HepG2-A16-CD81EGFP cells; read-out: INHIBITION
Details: test concentration 10 uM, cell line HepG2-A16-CD81EGFP. Summed up:
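Uninfected HepG2-A16-CD81EGFP cells, 3 × 10^3 per well, 1536-well, plated on prespotted compound at 10 μM final, parasite-free screening media added to match infected plates; puromycin 10 μM positive, DMSO 0.5% negative; run in parallel with 48 h PbLuc assay at 37 °C, 5% CO2; viability by CellTiter-Glo luminescence, normalized to controls.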
Consider `COc1ccc(F)cc1C(=O)C1CCCN(Cc2cnc(C)s2)C1` (stereo unspecified), for which the cytotoxicity at 10 µM was 6.26%.

As to `O=C(c1ccc2c(c1)OCO2)N1CCN2C(=O)NC[C@H]2C1`, the cytotoxicity at 10 µM turned out to be 2.02%.

Regarding `Cc1n[nH]c2c1C(c1ccc(Cl)cc1)SCC(=O)N2` (stereo unspecified), the cytotoxicity at 10 µM was found to be 19.2%. Turning to `CCOc1nc2cnccc2n(CC(=O)NCc2ccco2)c1=O`, the cytotoxicity at 10 µM is -8.84%. For `CC(C)COC(=O)N1CC(=O)N(Cc2ccco2)CC(O)C1` (stereo unspecified) the value was -1.7%. For `CCN1CC(O)CN(C(=O)c2ccc(SC)cc2)CC1=O` (stereo unspecified), the cytotoxicity at 10 µM amounted to 6.88%. In the case of `CC(C)C[C@H](NC(=O)Nc1ccc(F)c(Cl)c1)C(=O)O` it was -43%. Consider `N#Cc1nc(COc2ccc3c(c2)OCO3)oc1NC1CC1`, for which the cytotoxicity at 10 µM is -43%. Take `O=C(NCC(Cc1cccc(F)c1)N1CCCC1=O)c1ccc(=O)[nH]n1` (stereo unspecified): the cytotoxicity at 10 µM is -0.634%. Regarding `NC(=O)N1CC[C@H](O)[C@@H]1Cc1ccccc1`, the cytotoxicity at 10 µM worked out at 3.32%. In the case of `Cc1nc(CN2CCc3nc(NC(C)C)nc(C)c3C2)cs1` it was 2.53%; in that of `CS(=O)(=O)NC[C@]12COC[C@H]1CN(C(=O)CCc1ccccc1)C2`, -1.23%. For `Cc1ccccc1CS(=O)(=O)c1nnc(C(C)NC(=O)OC(C)(C)C)o1` (stereo unspecified) the value was -1%. With `Cc1cc(N2CCC(Cc3ccccc3)CC2)ncn1`, the cytotoxicity at 10 µM was found to be 3.51%. Turning to `CN1CCCCC[C@@H]2[C@@H]1[C@H](c1ccccc1)CN2C(=O)c1cccnc1`, the cytotoxicity at 10 µM was -24.4%.

As to `CN1CCCC[C@@H]2[C@H]1[C@@H](c1ccccc1)CCN2C(=O)c1cccnc1`, the cytotoxicity at 10 µM is -21.2%. In the case of `Cc1cc(C)nc(Nc2cccc(C3CCCN(CC4CC4)C3)n2)n1` (stereo unspecified), the cytotoxicity at 10 µM was -11.3%. On to `COCC(=O)N1CCc2nc(-c3cnccn3)nc(O)c2C1`, for which the cytotoxicity at 10 µM was 27.7%. In the case of `CS(=O)(=O)N1CCC(C(=O)NC(Cc2ccsc2)c2cccnc2)CC1` (stereo unspecified) it was -12.5%. As for `O=C(N[C@@H]1CN(Cc2cccc(F)c2)C[C@H]1O)c1cscn1`, the cytotoxicity at 10 µM is -4.66%. On to `CC(=O)N1CC(Cc2nccc3ccn(C)c23)C1`, for which the cytotoxicity at 10 µM turned out to be 0.668%. As for `COc1ccccc1C(=O)N1CC(Cc2nccc3ccn(C)c23)C1`, the cytotoxicity at 10 µM was -0.619%. For `COc1ccc(NC(=O)Cc2c(C)nn(C)c2C)cc1F` the value was 10.1%. For `CC(C)(C)NC(=O)c1cccc(CN2CCS(=O)(=O)CC2)c1` the value was 4.5%. For `COC(=O)CCN1CCC(C(=O)c2cc(F)ccc2F)CC1`, the cytotoxicity at 10 µM was -11.1%. As for `CCn1cnnc1C1CCN(C(=O)c2c(C)oc(C)c2C)CC1`, the cytotoxicity at 10 µM is 5.89%. Take `CCN(CC(=O)NC(C)C)C(=O)c1ccc(-c2ccsc2)nc1C`: the cytotoxicity at 10 µM was -0.908%. With `CCN(CC(=O)N(C)C)C(=O)C(C)(C)c1ccc2c(c1)OCCO2`, the cytotoxicity at 10 µM came out at 1.22%. For the compound `CCn1c(=O)n(Cc2nc(C3CC3)no2)c2ccccc21`, the cytotoxicity at 10 µM is -43.2%. `CCOc1cccc(CNC(C)c2ccc(-n3ccnc3)cc2)c1O` (stereo unspecified): the cytotoxicity at 10 µM was -38.3%. For the compound `Cc1ccc(CNC(=O)Cn2c(=O)c3cccnc3n2C)cc1F`, the cytotoxicity at 10 µM was -2.83%. `CCC(Nc1nnnn1-c1ccccc1)C(=O)NCc1cccs1` (stereo unspecified): the cytotoxicity at 10 µM was -1.12%. On to `CCOCC(=O)Nc1cccnc1-n1ccnc1C`, for which the cytotoxicity at 10 µM came out at 3.62%.

For the compound `CC(C)CCN1CCN(C(=O)c2ccc(=O)[nH]n2)CC1`, the cytotoxicity at 10 µM was -6.96%. With `CC(CCc1ccccc1)N1CCC(C(=O)NCc2ccccc2)CC1` (stereo unspecified), the cytotoxicity at 10 µM came to 11%. Turning to `CCn1ncc(C(=O)NCc2ccc(C)c(OC)c2)c1C(F)(F)F`, the cytotoxicity at 10 µM came out at 10.2%. For `O=C1CCC(C(=O)Nc2cnn(-c3ccccc3Br)c2)N1` (stereo unspecified) the value was 3.56%. As for `Cc1cnc(CN2CCN(c3ccnc(-c4ccccc4)n3)CC2)cn1`, the cytotoxicity at 10 µM is 3.61%. `Cc1nnc(NC(=O)CN2CCCC(c3ccn[nH]3)C2)s1` (stereo unspecified): the cytotoxicity at 10 µM was -37.6%. As to `CCc1nc(C2CCCN2Cc2nc(CCOC)no2)no1` (stereo unspecified), the cytotoxicity at 10 µM was -10.8%. Regarding `COCCN(Cc1ccccc1Cl)c1nc(CCN)nc2ccccc12`, the cytotoxicity at 10 µM is 12.9%.

Consider `Cc1cc(C2CCCCN2C(=O)CN2C(=O)OC(C)(C)C2=O)no1` (stereo unspecified), for which the cytotoxicity at 10 µM stood at 3.35%. With `OC1(CN2CCCCC2)CCN(c2cccc(C(F)(F)F)n2)C1` (stereo unspecified), the cytotoxicity at 10 µM is -10.4%. Take `CCCOCC(=O)N1CCCC(c2nnc(CN3CCCCC3)n2C)C1` (stereo unspecified): the cytotoxicity at 10 µM was -2.34%. In the case of `CCN(Cc1ccccc1)C(=O)CCN1CC(O)C1`, the cytotoxicity at 10 µM was determined as 7.48%. In the case of `Cc1cc(C(=O)N2C[C@H](CO)C[C@H](CN3CCOCC3)C2)cnc1C` it was 3.98%; in that of `O=C(Cn1cccc1)NCC1CCN(Cc2cc3ccccc3[nH]2)C1` (stereo unspecified), 12.6%; in that of `Cc1cc(NCC2CCS(=O)(=O)C2)n2nc(C)cc2n1` (stereo unspecified), 1.41%. With `Cc1ncc(C)c(N2CCC(CCc3ccccc3)(C(=O)O)CC2)n1`, the cytotoxicity at 10 µM was found to be 3.49%. As to `CC1(Cc2ccc3c(c2)OCO3)CCCN(S(=O)(=O)N2CCOCC2)C1` (stereo unspecified), the cytotoxicity at 10 µM is -5.39%.

For `CCNC(=O)[C@@H]1C[C@H](N)CN1Cc1ccc(-c2ccccc2C#N)o1`, the cytotoxicity at 10 µM is -38.2%.

Take `Cc1ccsc1CN(C)CCc1scnc1C`: the cytotoxicity at 10 µM is -17.6%. As for `CCCc1nnc(N2CCC3(CCC(=O)N(C)C3)CC2)o1`, the cytotoxicity at 10 µM came out at 3.96%. For the compound `c1ccc(CCN2CCCC(Cn3ccnc3)C2)cc1` (stereo unspecified), the cytotoxicity at 10 µM is 1.43%. With `O=C(c1cnc(O)cn1)N(Cc1ccsc1)CC1CCCO1` (stereo unspecified), the cytotoxicity at 10 µM was 3.7%. Take `COc1cccc(C(C(=O)O)N(C)Cc2ccc(C)o2)c1` (stereo unspecified): the cytotoxicity at 10 µM was -1.35%. In the case of `Cc1cccc(CN2CCN(c3ncnc4[nH]cnc34)CC2CCO)n1` (stereo unspecified) it was -3.09%. As to `COc1ccc(CN2CCN(C3CCc4ccccc4C3)CC2)cc1O` (stereo unspecified), the cytotoxicity at 10 µM was -6.55%. For `Cc1cc(C(=O)N2C[C@H](C(C)C)[C@@H](N(C)C)C2)cs1` the value was -0.421%. In the case of `CCCc1cc(C(=O)N2CCC3(CCCN(CCO)C3=O)C2)cs1` (stereo unspecified) it was -144%; in that of `Cc1nc(C(F)(F)F)nc(N2CCC3(CC2)CC(C(=O)O)N(C)C3)c1C` (stereo unspecified), -4.14%; in that of `Cc1nn(C)c2nc(NCCCN3CCCC(CO)C3)sc12` (stereo unspecified), -14.2%. Turning to `Cc1ocnc1C(=O)N1CCC2(CC1)c1nc[nH]c1CCN2CC(C)C`, the cytotoxicity at 10 µM was -11.4%. On to `CC(=O)N1CCC(N[C@@H]2CC[C@@H]2NS(=O)(=O)c2cccnc2)CC1`, for which the cytotoxicity at 10 µM stood at 2.98%.

Turning to `CN1CC[C@H]2CN(C(=O)COCc3nc4cc(F)ccc4[nH]3)C[C@H]21`, the cytotoxicity at 10 µM worked out at 2.77%.

As for `CC1(C)CN(C(=O)CC2CCC2)C[C@]1(C)O`, the cytotoxicity at 10 µM was -9.15%. Turning to `Cc1ccsc1CN1CCCC(CNC(=O)c2ccc(N)nc2)C1` (stereo unspecified), the cytotoxicity at 10 µM is -2.25%. With `Cc1nc(N)sc1C(=O)N1CCC(C(O)Cc2ccccc2)CC1` (stereo unspecified), the cytotoxicity at 10 µM stood at 2.29%. For `Cc1ccc(-c2cn[nH]c2C2CCCN(c3nccc(N)n3)C2)cc1` (stereo unspecified) the value was 15.6%; for `O=C(CCc1cc2n(n1)CCCN(C(=O)c1ccccn1)C2)NC1CC1`, -13.7%; for `Cc1cc(C)n(NC(=O)c2ccccc2F)c(=O)c1`, -13.2%. Consider `CCN(CC)C1COc2c(cc(Br)c(C)c2C)C1=O` (stereo unspecified), for which the cytotoxicity at 10 µM stood at 0.331%. Consider `Cc1cc(CN2CCCC2c2noc(C(C)C)n2)on1` (stereo unspecified), for which the cytotoxicity at 10 µM is -0.713%. For `CN1CCN(C2CCN(CCCOc3ccc(F)cc3)CC2)C1=O` the value was 0.28%. For `Cc1cc(CN2CCCC2c2c(C)nn(C)c2Cl)on1` (stereo unspecified) the value was -4.77%; for `Cc1nc2ccnn2c(C)c1CCC(=O)N1CCN(CCO)CC1`, -6.29%. On to `CC(C)(CNC(=O)COc1cccc(F)c1)C(N)=O`, for which the cytotoxicity at 10 µM is -4.89%. Consider `Cc1cccc(OCC(O)CN2CCC(Cn3cccn3)CC2)c1` (stereo unspecified), for which the cytotoxicity at 10 µM was -1.43%.

As for `Cc1ccc(CN2CCCN(Cc3cscn3)CC2)cc1`, the cytotoxicity at 10 µM was -8.47%. For the compound `N#Cc1ccc(OCC(=O)N2CCCC(n3cccn3)C2)cc1` (stereo unspecified), the cytotoxicity at 10 µM was -2.83%.

On to `Cc1cnn(CC2CCCCN2C(=O)c2cccc3c2OCO3)c1` (stereo unspecified), for which the cytotoxicity at 10 µM is -4.89%. On to `O=C(CCc1ccc(F)cc1)NS(=O)(=O)c1ccc2c(c1)OCCCO2`, for which the cytotoxicity at 10 µM is 4.4%. As for `CCc1ncc2c(n1)CN(Cc1nc(-c3ccccn3)no1)CC2`, the cytotoxicity at 10 µM is -20.9%. In the case of `COc1c(CNC2CCOc3ccccc32)c(C(C)C)nn1C` (stereo unspecified), the cytotoxicity at 10 µM was -0.169%. In the case of `O=C(CN1CCC(N2CCNC2=O)CC1)NCC(F)(F)F` it was -3.35%; in that of `Cc1cnn(CC(C)NCc2csc(-c3cnn(C)c3)n2)c1` (stereo unspecified), 5.32%. In the case of `COCC(=O)N1CCC2(CC1)NC(=O)c1ccccc12` it was 3.15%; in that of `CCN(CC)C(=O)c1cc(C2CCCN2C)ccn1` (stereo unspecified), -3.24%.

Consider `COCCN1CCOCC2(CCCN(Cc3cccc(F)c3)C2)C1` (stereo unspecified), for which the cytotoxicity at 10 µM came out at 0.346%. With `CNC(=O)[C@@H]1C[C@H]2CN(Cc3nccs3)C[C@H]2N1C`, the cytotoxicity at 10 µM was 7.73%.

For `COc1ccccc1CNC(Cc1cccs1)c1nc(C)cs1` (stereo unspecified), the cytotoxicity at 10 µM was -6.12%. In the case of `O=C1CCC2(CCN(Cc3ccc(F)cc3)CC2)N1Cc1ccccc1` it was -1.63%; in that of `Cc1noc(C)c1CN1CCN(CC2CC2)c2ncccc2C1`, 5.56%.

`Cc1cccc(-c2ccc3nc(C4CCN(CC5CC5)CC4)nn3c2)c1`: the cytotoxicity at 10 µM was -12.2%. Take `Cc1c(C2N3CC4(C)CN2CC(C)(C3)C4=O)[nH]c(=O)[nH]c1=O` (stereo unspecified): the cytotoxicity at 10 µM came out at 6.57%. Consider `CC1=C(C#N)C(=O)NC(=O)/C1=C\c1c(C)[nH]n(-c2ccc(C)cc2)c1=O`, for which the cytotoxicity at 10 µM was 1.91%.
